In ChEMBL document CHEMBL1127509, “Antitumor agents. 152. In vitro inhibitory activity of etoposide derivative NPF against human tumor cell lines and a study of its conformation by X-ray crystallography, molecular modeling, and NMR spectroscopy” (1994):
Blank lines part the entries; values can stand above or below the molecule they belong to.

Tests used:
Tumor Cell line [1] = experiment: Tested for in vitro inhibitory activity against drug concentration causing 50% cell growth inhibition in 56 human tumor cell lines derived from renal cancer in test 8; log10 GI50; assay type: functional
Procedure, shortened: (§1)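 NCI 56-line human tumour panel screen. Cells were seeded in 96-well plates on day 0, mostly at 20 000 cells/well, and preincubated 24 h without drug. Drug was then added at five 10-fold dilutions for a further 48 h. Cells were fixed in situ and stained with SRB, and bound dye was read spectrophotometrically. GI50, TGI (0% growth) and LC50 (−50% growth) were taken versus control. Values are mean-graph midpoints (log10) per test.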

Tumor Cell line [2] = experiment: Tested for in vitro inhibitory activity against drug concentration causing 50% cell death inhibition in 56 human tumor cell lines derived from Renal cancer in test 8; log10 LC50; assay type: functional; settings: read-out: Log LC50 (the source's name) (converted); procedure, shortened: as §1
Tumor Cell line [3] = experiment: Tested for in vitro inhibitory activity against drug concentration causing 50% cell death inhibition in 56 human tumor cell lines derived from Melanoma in test 6; log10 LC50; assay type: functional; settings: read-out: Log LC50 (the source's name) (converted); procedure, shortened: as §1
Tumor Cell line [4] = experiment: Tested for in vitro inhibitory activity against drug concentration causing 50% cell growth inhibition in 56 human tumor cell lines derived from small-cell-lung cancer in test 3; log10 GI50; assay type: functional; procedure, shortened: as §1
Tumor Cell line [5] = experiment: Tested for in vitro inhibitory activity against drug concentration causing total cell growth inhibition in 56 human tumor cell lines derived from Renal cancer in test 8; log10 TGI50; assay type: functional; settings: read-out: Log TGI (converted); procedure, shortened: as §1
Tumor Cell line [6] = experiment: Tested for in vitro inhibitory activity against drug concentration causing total cell growth inhibition in 56 human tumor cell lines derived from ovarian cancer in test 7; log10 TGI50; assay type: functional; settings: read-out: Log TGI (converted); procedure, shortened: as §1
Tumor Cell line [7] = experiment: Tested for in vitro inhibitory activity against drug concentration causing 50% cell growth inhibition in 56 human tumor cell lines derived from colon cancer in test 4; log10 GI50; assay type: functional; procedure, shortened: as §1
Tumor Cell line [8] = experiment: Tested for in vitro inhibitory activity against drug concentration causing 50% cell growth inhibition in 56 human tumor cell lines derived from leukemia in test 9; log10 GI50; assay type: functional; procedure, shortened: as §1
Tumor Cell line [9] = experiment: Tested for in vitro inhibitory activity against drug concentration causing total cell growth inhibition in 56 human tumor cell lines derived from leukemia in test 9; log10 TGI50; assay type: functional; settings: read-out: Log TGI (converted); procedure, shortened: as §1
Tumor Cell line [10] = experiment: Tested for in vitro inhibitory activity against drug concentration causing total cell growth inhibition in 56 human tumor cell lines derived from leukemia in test 1; log10 TGI50; assay type: functional; settings: read-out: Log TGI (converted); procedure, shortened: as §1
Tumor Cell line [11] = experiment: Tested for in vitro inhibitory activity against drug concentration causing total cell growth inhibition in 56 human tumor cell lines derived from CNS cancer in test 5; log10 TGI50; assay type: functional; settings: read-out: Log TGI (converted); procedure, shortened: as §1
Tumor Cell line [12] = experiment: Tested for in vitro inhibitory activity against drug concentration causing 50% cell death inhibition in 56 human tumor cell lines derived from small cell lung cancer in test 3; log10 LC50; assay type: functional; settings: read-out: Log LC50 (the source's name) (converted); procedure, shortened: as §1
Tumor Cell line [13] = experiment: Tested for in vitro inhibitory activity against drug concentration causing 50% cell growth inhibition in 56 human tumor cell lines derived from leukemia in test 1; log10 GI50; assay type: functional; procedure, shortened: as §1
Tumor Cell line [14] = experiment: Tested for in vitro inhibitory activity against drug concentration causing total cell growth inhibition in 56 human tumor cell lines derived from small-cell-lung cancer in test 3; log10 TGI50; assay type: functional; settings: read-out: Log TGI (converted); procedure, shortened: as §1
Homo sapiens = species on record: Homo sapiens; experiment: Tested for in vitro inhibitory activity against drug concentration causing 50% cell growth inhibition in 56 human tumor cell lines derived from Non-small-cell lung cancer in test 2; log10 GI50; assay type: functional; procedure, shortened: as §1
Tumor Cell line [15] = experiment: Tested for in vitro inhibitory activity against drug concentration causing 50% cell death inhibition in 56 human tumor cell lines derived from CNS cancer in test 5; log10 LC50; assay type: functional; settings: read-out: Log LC50 (the source's name) (converted); procedure, shortened: as §1
Tumor Cell line [16] = experiment: Tested for in vitro inhibitory activity against drug concentration causing total cell growth inhibition in 56 human tumor cell lines derived from Melanoma in test 6; log10 TGI50; assay type: functional; settings: read-out: Log TGI (converted); procedure, shortened: as §1
Tumor Cell line [17] = experiment: Tested for in vitro inhibitory activity against drug concentration causing 50% cell growth inhibition in 56 human tumor cell lines derived from CNS cancer in test 5; log10 GI50; assay type: functional; procedure, shortened: as §1
Tumor Cell line [18] = experiment: Tested for in vitro inhibitory activity against drug concentration causing 50% cell growth inhibition in 56 human tumor cell lines derived from Melanoma in test 6; log10 GI50; assay type: functional; procedure, shortened: as §1
Tumor Cell line [19] = experiment: Tested for in vitro inhibitory activity against drug concentration causing total cell growth inhibition in 56 human tumor cell lines derived from Non small cell lung cancer in test 2; log10 TGI50; assay type: functional; settings: read-out: Log TGI (converted); procedure, shortened: as §1
Tumor Cell line [20] = experiment: Tested for in vitro inhibitory activity against drug concentration causing 50% cell death inhibition in 56 human tumor cell lines derived from leukemia in test 9; log10 LC50; assay type: functional; settings: read-out: Log LC50 (the source's name) (converted); procedure, shortened: as §1
Tumor Cell line [21] = experiment: Tested for in vitro inhibitory activity against drug concentration causing 50% cell death inhibition in 56 human tumor cell lines derived from Ovarian cancer in test 7; log10 LC50; assay type: functional; settings: read-out: Log LC50 (the source's name) (converted); procedure, shortened: as §1
Tumor Cell line [22] = experiment: Tested for in vitro inhibitory activity against drug concentration causing 50% cell death inhibition in 56 human tumor cell lines derived from colon cancer in test 4; log10 LC50; assay type: functional; settings: read-out: Log LC50 (the source's name) (converted); procedure, shortened: as §1
Tumor Cell line [23] = experiment: Tested for in vitro inhibitory activity against drug concentration causing 50% cell death inhibition in 56 human tumor cell lines derived from leukemia in test 1; log10 LC50; assay type: functional; settings: read-out: Log LC50 (the source's name) (converted); procedure, shortened: as §1
Tumor Cell line [24] = experiment: Tested for in vitro inhibitory activity against drug concentration causing total cell growth inhibition in 56 human tumor cell lines derived from colon cancer in test 4; assay type: functional; settings: read-out: Log TGI (converted); procedure, shortened: as §1
Tumor Cell line [25] = experiment: Tested for in vitro inhibitory activity against drug concentration causing 50% cell growth inhibition in 56 human tumor cell lines derived from Ovarian cancer in test 7; log10 GI50; assay type: functional; procedure, shortened: as §1
Tumor Cell line [26] = experiment: Tested for in vitro inhibitory activity against drug concentration causing 50% cell death inhibition in 56 human tumor cell lines derived from Non small cell lung cancer in test 2; log10 LC50; assay type: functional; settings: read-out: Log LC50 (the source's name) (converted); procedure, shortened: as §1
P388 = experiment: Tested for in vitro inhibitory activity against drug concentration causing 50% cell growth inhibition in P388/ADR cell lines; log10 GI50; assay type: functional, Homo sapiens; settings: Mus musculus
Procedure, shortened: (§2)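 NCI screen: cells plated on day 0 (mostly 20 000 cells/well) and preincubated drug-free for 24 h. Drug then added at five 10-fold dilutions for 48 h. Cells were fixed in situ, stained with sulforhodamine B, and the solubilized bound dye read spectrophotometrically. GI50, the concentration giving 50% growth inhibition versus control, was taken from dose-response curves.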

Tumor Cell line [27] = experiment: Tested for in vitro inhibitory activity against drug concentration causing 50% cell growth inhibition in 56 human tumor cell lines derived from leukemia; log10 GI50; assay type: functional; procedure, shortened: as §2

Compound: COc1cc([C@@H]2c3cc4c(cc3[C@@H](Nc3ccc(F)cc3)[C@H]3COC(=O)[C@H]23)OCO4)cc(OC)c1O
GI50 (Tumor Cell line [1]): 646 nM
CC50 (Tumor Cell line [2]): 1000 nM
CC50 (Tumor Cell line [3]): 1000 nM
GI50 (Tumor Cell line [4]): 1410 nM
TGI (Tumor Cell line [5]): 977 nM
TGI (Tumor Cell line [6]): 12000 nM
GI50 (Tumor Cell line [7]): 708 nM
GI50 (Tumor Cell line [8]): 813 nM
TGI (Tumor Cell line [9]): 8710 nM
TGI (Tumor Cell line [10]): 9770 nM
TGI (Tumor Cell line [11]): 11000 nM
CC50 (Tumor Cell line [12]): 61700 nM
GI50 (Tumor Cell line [13]): 1100 nM
TGI (Tumor Cell line [14]): 9550 nM
GI50 (Homo sapiens): 813 nM
CC50 (Tumor Cell line [15]): 63100 nM
TGI (Tumor Cell line [16]): 977 nM
GI50 (Tumor Cell line [17]): 1350 nM
GI50 (Tumor Cell line [18]): 661 nM
TGI (Tumor Cell line [19]): 12300 nM
CC50 (Tumor Cell line [20]): 61700 nM
CC50 (Tumor Cell line [21]): 79400 nM
CC50 (Tumor Cell line [22]): 1000 nM
CC50 (Tumor Cell line [23]): 61700 nM
TGI (Tumor Cell line [24]): 1000 nM
GI50 (Tumor Cell line [25]): 871 nM
CC50 (Tumor Cell line [26]): 66100 nM

GI50 (P388): 63100 nM
GI50 (Tumor Cell line [27]): 83200 nM
Compound: COc1cc([C@@H]2c3cc4c(cc3[C@@H](O[C@@H]3O[C@@H]5CO[C@@H](C)O[C@H]5[C@H](O)[C@H]3O)[C@H]3COC(=O)[C@H]23)OCO4)cc(OC)c1O [ETOPOSIDE]
